Screening data (PubChem BioAssay)
An excerpt weighted towards active compounds, which were near 1.5% of everything screened.
EBI2 block – EBI2 (human) antagonism; P32249; EBI2 beta-arrestin recruitment, luminescence, 7a,25-OHC stimulated; inhibition, % at 5 µM; 360,000 tested, 0.81% active; AID 651636; in the data active means inhibition above about 38%;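 further: enzyme fragment complementation signal reports receptor beta-arrestin coupling in cells; 0% = agonist plus DMSO wells and 100% = wells without agonist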
APJ antag – antagonists of human APJ apelin receptor. P35414. CHO-K1 APJ beta-arrestin complementation, luminescence. inhibition, % at 20 µM. 330,000 tested, 0.32% active. AID 2521;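 active means inhibition above about 40% at 20 µM, limit read from the data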;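 further: cells challenged with 10 nM apelin-13 agonist together with compound; plate controls were apelin-13 plus DMSO wells for no effect and DMSO wells lacking apelin-13 for full effect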
CXCR6 block – CXCR6 (human) receptor inhibition. 360,000 tested, 0.36% active. AID 602244. O00574. inhibition, % at 20 µM. CHO-K1 PathHunter CXCR6 beta-arrestin, luminescence; in the data active means inhibition above about 34%, passing the limit was not always enough;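 further: antagonist mode with CXCL16 agonist at 10 nM final; 0% = 10 nM CXCL16 with DMSO and 100% = unstimulated wells without agonist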
Target sequence (O00574 whole entry, looked up): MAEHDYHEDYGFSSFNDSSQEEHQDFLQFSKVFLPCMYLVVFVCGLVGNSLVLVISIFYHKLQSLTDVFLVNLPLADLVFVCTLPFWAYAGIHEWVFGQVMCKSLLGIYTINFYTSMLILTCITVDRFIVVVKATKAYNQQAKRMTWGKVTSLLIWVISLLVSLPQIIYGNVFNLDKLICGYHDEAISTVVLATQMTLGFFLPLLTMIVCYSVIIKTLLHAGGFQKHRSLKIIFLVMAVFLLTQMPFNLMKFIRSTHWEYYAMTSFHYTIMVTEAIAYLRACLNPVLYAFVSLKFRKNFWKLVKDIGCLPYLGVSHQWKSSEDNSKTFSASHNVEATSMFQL
APJ ag – APJ receptor agonism | P35414 | CHO-K1 APJ PathHunter beta-arrestin, luminescence; 0% DMSO wells, 100% apelin | activation, % at 20 µM | 330,000 tested, 0.11% active | AID 2520;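 active means activation more than six SD over the plate average, tested at 20 µM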;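 further: 0% = DMSO alone and 100% = apelin-13 at 10 nM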
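Material: engineered CHO-K1 APJ arrestin reporter cells; amount: 1000 CHO-K1 reporter cells seeded per well; incubation: compound stimulation 90 min at 25 °C, detection 60 min; signal: luminescent beta-gal fragment complementation, chemiluminescent substrate; read-out basis: APJ agonist activity; controls: DMSO-only wells as negative, 10 nM Apelin-13 as positive control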
CCR6 antag – antagonists of human CCR6 receptor; CHO-K1 CCR6 PathHunter beta-arrestin, luminescence, CCL20-stimulated; inhibition, % at 20 µM; 340,000 tested, 0.49% active; AID 493098;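 active means compounds whose inhibition of the agonist-driven luminescence signal at 20 µM reaches about 50%, limit read from the data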;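 further: cells stimulated with CCL20 at 14 nM final; plate controls were DMSO with CCL20 for no effect and DMSO without agonist for full effect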
Target sequence (P51684 whole entry, looked up): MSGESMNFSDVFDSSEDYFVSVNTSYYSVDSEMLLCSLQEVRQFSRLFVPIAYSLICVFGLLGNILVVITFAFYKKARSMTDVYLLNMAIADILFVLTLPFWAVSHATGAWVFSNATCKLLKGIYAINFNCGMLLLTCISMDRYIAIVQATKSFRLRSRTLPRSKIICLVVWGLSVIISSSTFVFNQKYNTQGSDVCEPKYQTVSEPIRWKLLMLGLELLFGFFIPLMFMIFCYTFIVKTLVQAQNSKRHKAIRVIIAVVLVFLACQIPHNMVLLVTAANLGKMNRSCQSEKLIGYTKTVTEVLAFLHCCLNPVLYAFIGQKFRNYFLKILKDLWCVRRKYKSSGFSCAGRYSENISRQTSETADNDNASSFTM
An asterisk follows results filed as active; . = no result shown.

SMILES | EBI2 block | APJ antag | CXCR6 block | APJ ag | CCR6 antag
COc1ccc(/C=C(/NC(=O)c2ccco2)C(=O)N2CCCCC2)cc1 | -9.9 | 10.7 | -8.4 | 0.2 | -7.1
COc1ccc(NC(=O)c2nc(S(=O)(=O)Cc3cccc(C)c3)ncc2Cl)c(OC)c1 | 49.5* | -7.8 | 3.0 | 2.8 | 2.0
O=c1c(Br)ccc(Br)cc1Br | 8.3 | . | 95.4* | . | 110.5*
COc1cc(C(=O)NC(=S)N(CCC#N)Cc2cccnc2)cc(OC)c1OC | -13.6 | 5.8 | -3.7 | -1.0 | 3.5
Cc1ccccc1C(=O)/C(C#N)=N/Nc1c(C)n(C)n(-c2ccccc2)c1=O | 6.4 | . | 44.8* | . | 48.0
CC(NC(=O)/C=C/c1ccccc1)c1ccccc1 (configuration not stated) | -2.2 | 6.8 | 2.6 | 1.5 | 0.0
COC(=O)c1ccc2c(=O)n(CCCN3CCOCC3)c(=S)[nH]c2c1 | 3.3 | 10.7 | 0.2 | 0.7 | 3.3
c1ccc(NC2=NCCN2CCCC2CCCCC2)cc1 | 5.7 | 7.7 | 7.7 | -9.7 | 15.2
CC(NC(=O)Cc1ccc(S(=O)(=O)N2CCOCC2)s1)c1ccc(Cl)c(Cl)c1 (configuration not stated) | 7.3 | -42.4 | -8.0 | 1.2 | 8.0
Cc1cc(OCC(=O)N2CCCC2)ccc1Cl | 23.4 | 4.1 | -14.4 | -2.8 | -1.9
CCN(CC)c1ccc(N=Nc2nn(C)c(C)c2[N+](=O)[O-])cc1 | 20.2 | 54.6* | 38.7 | -7.0 | 64.2*
CCOc1ccc(C(=O)NC(=S)Nc2ccc(NC(=O)CC)cc2)cc1[N+](=O)[O-] | 5.9 | 22.3 | 18.1 | -1.3 | 55.9*
O=c1nc2s/c(=C\c3ccc(-c4ccccc4[N+](=O)[O-])o3)c(=O)n2nc1-c1ccccc1 | -6.3 | . | 0.5 | . | 57.6*
C/C(=N\NC(=O)COc1ccccc1-c1ccccc1)c1cccnc1 | 2.4 | -8.4 | -0.6 | 3.7 | 6.5
COC(=O)c1ccc(OCC(=O)c2ccc(O)cc2O)cc1 | -1.5 | 12.1 | 3.6 | -4.5 | -11.2
CC1(C)C(=O)C=CC(=O)C(C)(C)C(=O)C=CC(=O)C(C)(C)C2=CC=C(O2)C(C)(C)C(=O)C=CC1=O | -1.7 | . | 4.1 | . | 54.6*
CN(C)S(=O)(=O)c1cccc(-c2nnc(-c3ccccc3)o2)c1 | 50.1* | 16.8 | 5.4 | 0.9 | 8.7
COc1cc(C(=O)NC(=S)Nc2ccc([N+](=O)[O-])cc2)cc(OC)c1OC | 1.8 | 41.4* | 16.0 | -7.0 | 33.4
CCOC(=O)C1(CC)Oc2ccccc2C(c2ccc(OC)cc2)=C1C(=O)OC (configuration not stated) | 13.8 | . | 48.0* | . | 28.1
Cc1ccc(NS(=O)(=O)c2ccc(C)c(NC(=S)NCCN3CCOCC3)c2)c(C)c1 | -7.6 | -0.5 | 7.2 | -2.8 | 5.4
O=S(=O)(c1ccc(NC(=S)NCCc2ccccc2)cc1)N1CCOCC1 | 10.4 | -10.9 | 10.0 | 0.1 | -3.8
CN(C)c1nc(=NCc2ccco2)ss1 | 12.8 | . | 99.8* | . | 103.8*
CCN1CCN(C(=O)/C=C/c2ccc(OC)c(OC)c2)CC1 | -0.8 | -20.5 | 0.1 | 0.6 | 4.5
CC1C(c2ccccc2)N(C)C(c2ccccc2)C(C)C1(O)C#Cc1ccccc1 (configuration not stated) | 21.7 | 5.4 | 5.7 | -3.2 | 50.4*
COc1cc(/C=C2\C(=O)N(c3ccc(NC(C)=O)cc3)N=C2c2ccccc2)ccc1O | 9.0 | 39.7 | 46.0* | -3.8 | 48.0
SMILES | EBI2 block | APJ antag | CXCR6 block | APJ ag | CCR6 antag
COc1cc(/C=C2\SC(=O)N(Cc3ccc(Cl)cc3)C2=O)cc([N+](=O)[O-])c1O | 13.3 | . | 37.7 | . | 55.8*
COc1ccc(OC)c(C(=O)c2ccc(C(=O)Nc3ccccc3)cc2)c1 | -5.2 | 10.9 | -1.7 | 1.9 | -4.5
COc1cccc(NC(=S)Nc2ccc(Br)cc2Cl)c1 | 0.6 | -3.1 | 3.9 | -0.7 | 1.0
COc1ccc(N=C2C(=O)Nc3ccccc32)cc1 | 15.8 | 33.1 | 7.6 | -10.6 | 33.5
Cc1ccc(C(=O)/C=C/C(=O)c2ccc(C)cc2)cc1 | 28.0 | 32.7 | 91.7* | -4.0 | 99.7*
COc1ccc(-c2nc(=S)c3ccc4ccccc4c3[nH]2)cc1 | 2.7 | . | 45.1* | . | 70.8*
N#Cc1cc([N+](=O)[O-])c(-n2nnc3ccccc32)c([N+](=O)[O-])c1 | -4.1 | 23.5 | 74.2* | 4.2 | .
C[C@H](NC(=O)N1CCn2c1nc1ccccc12)C(=O)NCc1ccccc1 | -5.2 | 14.0 | -0.2 | -2.1 | 7.5
CCN(CC)S(=O)(=O)c1ccc2oc(C(=O)NCc3ccc(F)cc3)c(C)c2c1 | 49.6* | -0.8 | 4.7 | -0.1 | 10.9
O=[N+]([O-])c1ccccc1S(=O)(=O)Nc1cccc(S(=O)(=O)N2CCCC2)c1 | -9.7 | 4.6 | -3.0 | -2.1 | 13.5
O=C(Nc1nc(-c2cc(F)ccc2F)cs1)c1ccccn1 | 27.1 | 68.1* | 40.8* | -6.5 | 64.9*
Cc1ccc(/C=N\NC(=O)Cc2noc3ccccc23)cc1 | 28.3 | 6.0 | 9.8 | -2.8 | 5.2
CC(C)Cn1cc(F)c(=O)n(CC(C)C)c1=O | -7.3 | 11.0 | 2.5 | 0.1 | -15.2
Cc1ccc(OCCN2C(=O)C(=O)c3cc(C)ccc32)cc1 | 15.8 | 18.5 | 20.8 | -5.5 | 51.7*
COc1ccc(NC(=O)N2CCN(c3nc(-c4cccc(OC)c4)cs3)CC2)cc1 | 28.9 | -18.5 | -5.4 | 2.1 | -8.5
NC(N)=N/N=C/c1cccc([N+](=O)[O-])c1O | -7.7 | 14.7 | 13.7 | -4.4 | 19.1
CC1=NN(c2nc(N)nc(/C(C#N)=C/c3ccc([N+](=O)[O-])o3)n2)C(C)(C)C1 | 29.3 | . | 26.6 | . | 53.0*
O=[N+]([O-])c1c(NCCCO)cc(SCc2ccco2)c2nonc12 | 1.1 | 10.5 | 28.2 | 1.5 | 63.0*
O=C1/C(=C/c2ccc(O)c([N+](=O)[O-])c2)SC(=S)N1Cc1ccccc1 | 8.2 | 50.3* | 43.8* | -9.2 | 54.3*
CN(CCOc1ccccc1)C(=O)C1CCN(C(=O)c2ccc(Cl)cc2)CC1 | 64.1* | 9.8 | -9.6 | -4.0 | 17.4
CC(Sc1nnc(N)s1)C(=O)c1c(N)n(C)c(=O)n(C)c1=O (configuration not stated) | -9.4 | 17.2 | -6.0 | -2.7 | -1.1
CC(=O)c1cccc(NC(=S)NC(=O)c2cncc(Br)c2)c1 | 3.8 | 28.2 | 28.1 | -7.9 | 56.0*
Cc1ccc(S(=O)(=O)N2CCN(C(=O)COC(=O)COc3ccc(Br)cc3)CC2)c(C)c1 | -9.6 | . | 4.8 | . | -10.1
O=C(/C(=C\c1ccccc1)c1nc2ccccc2[nH]1)c1ccc(Cl)cc1 | 47.9* | 7.9 | 7.9 | 4.2 | 18.9
CN(CC(=O)Nc1ccccc1Cl)C(=O)c1cc(C2CC2)nn1-c1ccccc1 | 2.5 | 3.5 | 7.6 | -2.9 | 13.9
Cc1cccc(Nc2nc(-c3ccncc3)cs2)c1 | 33.5 | -14.1 | -6.4 | -1.3 | -24.8
